Data: ChEMBL document CHEMBL5385902, “Synthesis of urea and thiourea derivatives of C20-epi-aminosalinomycin and their activity against Trypanosoma brucei” (Eur J Med Chem, 2023)
Converted amounts (≈) assume the structure as drawn. The source made the active and inactive calls. The calls are words filed in the database; no cut-off is given here.

Assays:
[1] = Cytotoxicity against human HL-60 cells assessed as cell killing incubated for 24 hrs by microscopic analysis; assay type: toxicity, cell-based; details: read-out: MIC
In short: (§1)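 Bloodstream-form T. brucei 427-221a seeded at 1 × 10^4 mL^-1 or HL-60 cells at 5 × 10^4 mL^-1 in Baltz medium with 16.7% heat-inactivated bovine serum, 0.9% DMSO, 10-fold dilutions 100 μM to 100 nM; 37 °C, 5% CO2. MIC, concentration killing all cells, determined microscopically. Possible values 100 μM down to […].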

[2] = Selectivity index, ratio of GI50 for cytotoxicity against human HL60 cells to GI50 for Trypanocidal activity against bloodstream form of Trypanosoma brucei 427-221a; assay type: toxicity, cell-based; details: read-out: RatioGI50
In short: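 Ratio of HL-60 GI50 to T. brucei GI50. Both from the resazurin assay in Baltz medium with 16.7% heat-inactivated bovine serum and 0.9% DMSO, 10-fold dilutions 100 μM to 100 nM, 24 h then 48 h with resazurin. GI50 by linear interpolation, three independent experiments.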

[3] = Cytotoxicity against human HL-60 cells assessed as inhibition of cell growth incubated for 24 hrs and measured at 48 hrs following resazurin challenge by resazurin assay; assay type: toxicity, cell-based
In short: (§2)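 Bloodstream-form T. brucei 427-221a (1 × 10^4 mL^-1) or HL-60 cells (5 × 10^4 mL^-1) in Baltz medium with 16.7% heat-inactivated bovine serum, 0.9% DMSO, 10-fold dilutions 100 μM to 100 nM; 37 °C, 5% CO2, 24 h. Resazurin then added, 48 h more; absorbance 570 nm, reference 630 nm. GI50 by linear interpolation; mean and SD of three independent experiments.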

Trypanosoma brucei [4] = assay: Trypanocidal activity against bloodstream form of Trypanosoma brucei 427-221a assessed as parasite killing incubated for 24 hrs by microscopic analysis; assay type: functional; in short: as §1
Trypanosoma brucei [5] = assay: Trypanocidal activity against bloodstream form of Trypanosoma brucei 427-221a assessed as inhibition of parasite growth incubated for 24 hrs and measured at 48 hrs following resazurin challenge by resazurin assay; assay type: functional; details: time 72 hrs; in short: as §2
[6] = Selectivity index, ratio of MIC for cytotoxicity against human HL60 cells to MIC for Trypanocidal activity against bloodstream form of Trypanosoma brucei 427-221a; assay type: toxicity, cell-based; details: read-out: Selectivity Index
Trypanosoma brucei [7] = assay: Trypanocidal activity against bloodstream form of Trypanosoma brucei 427-221a assessed as increase in cell swelling activity at 100 uM measured every 10 min for 60 mins by light scattering method; assay type: functional, organism-based
In short: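 Light-scattering cell-volume assay. 1 × 10^7 bloodstream-form T. brucei 427-221a in 200 μL Baltz medium with 100 μM compound and 0.9% DMSO; controls with DMSO only. Absorbance at 490 nm read every 10 min for 60 min; falling absorbance indicates cell swelling. Rate constant k of the absorbance decrease derived. Means of three independent experiments.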

Row | Compound | MCC at 24 h [1] | selectivity ratio [2] | GI50 at 72 h [3] | MIC (Trypanosoma brucei [4]) | GI50 (Trypanosoma brucei [5]) | selectivity ratio [6] | Activity (Trypanosoma brucei [7])
1 | CC[C@@H](C(=O)[C@@H](C)[C@@H](O)[C@H](C)[C@@H]1O[C@@H]([C@@H](CC)C(=O)O)CC[C@@H]1C)[C@H]1O[C@]2(C=C[C@H](NC(=O)NCCCl)[C@]3(CC[C@@](C)([C@H]4CC[C@](O)(CC)[C@H](C)O4)O3)O2)[C@H](C)C[C@@H]1C | 100 µM | 12 | 38.5 µM | 10 µM (≈ 8.56 µg/mL) | 3.2 µM | 10 | 
2 | CCCNC(=O)N[C@H]1C=C[C@]2(O[C@H]([C@@H](CC)C(=O)[C@@H](C)[C@@H](O)[C@H](C)[C@@H]3O[C@@H]([C@@H](CC)C(=O)O)CC[C@@H]3C)[C@@H](C)C[C@H]2C)O[C@@]12CC[C@@](C)([C@H]1CC[C@](O)(CC)[C@H](C)O1)O2 | 100 µM | 12.7 | 36.7 µM | 10 µM (≈ 8.35 µg/mL) | 2.9 µM | 10 | 
3 | CCNC(=S)N[C@H]1C=C[C@]2(O[C@H]([C@@H](CC)C(=O)[C@@H](C)[C@@H](O)[C@H](C)[C@@H]3O[C@@H]([C@@H](CC)C(=O)O)CC[C@@H]3C)[C@@H](C)C[C@H]2C)O[C@@]12CC[C@@](C)([C@H]1CC[C@](O)(CC)[C@H](C)O1)O2 | 100 µM | 56.1 | 18.5 µM | 1 µM (≈ 0.837 µg/mL) | 0.33 µM | 100 | 
4 | CCCCNC(=S)N[C@H]1C=C[C@]2(O[C@H]([C@@H](CC)C(=O)[C@@H](C)[C@@H](O)[C@H](C)[C@@H]3O[C@@H]([C@@H](CC)C(=O)O)CC[C@@H]3C)[C@@H](C)C[C@H]2C)O[C@@]12CC[C@@](C)([C@H]1CC[C@](O)(CC)[C@H](C)O1)O2 | 10 µM | 46.7 | 8.4 µM | 1 µM (≈ 0.865 µg/mL) | 0.18 µM | 10 | Active
5 | CCCCCCCCNC(=O)N[C@H]1C=C[C@]2(O[C@H]([C@@H](CC)C(=O)[C@@H](C)[C@@H](O)[C@H](C)[C@@H]3O[C@@H]([C@@H](CC)C(=O)O)CC[C@@H]3C)[C@@H](C)C[C@H]2C)O[C@@]12CC[C@@](C)([C@H]1CC[C@](O)(CC)[C@H](C)O1)O2 | 10 µM | 23.3 | 6.3 µM | 1 µM (≈ 0.905 µg/mL) | 0.27 µM | 10 | 
6 | CC[C@@H](C(=O)[C@@H](C)[C@@H](O)[C@H](C)[C@@H]1O[C@@H]([C@@H](CC)C(=O)O)CC[C@@H]1C)[C@H]1O[C@]2(C=C[C@H](NC(=O)Nc3ccccc3)[C@]3(CC[C@@](C)([C@H]4CC[C@](O)(CC)[C@H](C)O4)O3)O2)[C@H](C)C[C@@H]1C | 100 µM | 15.5 | 44.9 µM | 10 µM (≈ 8.69 µg/mL) | 2.9 µM | 10 | 
7 | CCNC(=O)N[C@H]1C=C[C@]2(O[C@H]([C@@H](CC)C(=O)[C@@H](C)[C@@H](O)[C@H](C)[C@@H]3O[C@@H]([C@@H](CC)C(=O)O)CC[C@@H]3C)[C@@H](C)C[C@H]2C)O[C@@]12CC[C@@](C)([C@H]1CC[C@](O)(CC)[C@H](C)O1)O2 | 100 µM | 13.1 | 42 µM | 10 µM (≈ 8.21 µg/mL) | 3.2 µM | 10 | 
8 | CC[C@@H](C(=O)[C@@H](C)[C@@H](O)[C@H](C)[C@@H]1O[C@@H]([C@@H](CC)C(=O)O)CC[C@@H]1C)[C@H]1O[C@]2(C=C[C@H](N)[C@]3(CC[C@@](C)([C@H]4CC[C@](O)(CC)[C@H](C)O4)O3)O2)[C@H](C)C[C@@H]1C | 100 µM | 25.2 | 83.2 µM | 10 µM (≈ 7.5 µg/mL) | 3.3 µM | 10 | inactive
9 | Cc1ccc(C(=O)Nc2ccc(S(=O)(=O)O)c3cc(S(=O)(=O)O)cc(S(=O)(=O)O)c23)cc1NC(=O)c1cccc(NC(=O)Nc2cccc(C(=O)Nc3cc(C(=O)Nc4ccc(S(=O)(=O)O)c5cc(S(=O)(=O)O)cc(S(=O)(=O)O)c45)ccc3C)c2)c1 [SURAMIN] | > 100 µM | > 2560 | > 100 µM | 0.1 µM (≈ 0.13 µg/mL) | 0.039 µM | > 1000 | 
